Article PMC10155261 (European journal of medicinal chemistry, 2022)
Read-outs that look alike come from different tables or passages of the source.

Assays:
[1] = tested on: CFA-induced nociceptive hypersensitivity in rats; assay: CFA-induced inflammatory pain model, von Frey mechanical nociception; type: in vivo, Sprague-Dawley rats; conditions: i.p.; for duration of effect in CFA model: 65 and 66 at 17.8 mg/kg, 2 at 32 mg/kg
[2] = tested on: CCI-induced mechanical allodynia in rats; assay: Chronic constriction injury; type: in vivo, Sprague-Dawley rats; conditions: i.p., 32 mg/kg
LPA5 [3] = conditions: cAMP assay ref 31; cited from earlier work
LPA5 [4] = conditions: SAR study of Kawamoto et al. ref 32; cited from earlier work
hLPA5 [5] = target: T1, hLPA5 (Homo sapiens, UniProt Q9H1C0); assay: LPA5 calcium mobilization assay; type: cell-based; conditions: for fold less potent than 2: in both calcium mobilization and cAMP assays; for IC50, nM: RH7777-hLPA5 cells, against EC80 (30 nM) of hexadecyl LPA 16:0, mean ± SEM
In short: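 RH7777-hLPA5 cells were plated on poly-D-lysine at 20,000 cells/well in 0.2% FBS medium for 18–20 h at 37 °C. They were loaded 45 min with Calcium 5 dye in HBSS, 20 mM HEPES and 2.5 mM probenecid, pH 7.4. Eight test-compound concentrations were pre-incubated for 15 min at 37 °C, then hexadecyl LPA 16:0 EC80 (30 nM) was added at 10 s. Fluorescence (485/525 nm) was read every 1 s for 90 s. IC50 came from a three-parameter logistic fit of RFU. Duplicate determinations; two or at least three independent experiments.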

hLPA5 [6] = target: T1, hLPA5; assay: LPA5 TR-FRET Lance Ultra cAMP assay; type: cell-based; conditions: for fold less potent than 2: cAMP assay
[7] = Metabolic stability in rat liver microsomes; type: in vitro ADME; conditions: pH 7.4
In short: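 Rat liver microsomes (0.5 mg/mL protein) were used in 100 mM potassium phosphate, pH 7.4, at 37 °C, with NADPH at 1 mM final. Samples were taken at 0, 5, 15, 30 and 45 min and quenched 1:1 in cold acetonitrile containing labetalol and glyburide. Parent was measured by LC-MS/MS, and half-life and in vitro clearance were calculated. Two independent experiments in duplicate.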

[8] = tested on: >50 GPCRs (NIMH Psychoactive Drug Screening Program panel); assay: NIMH PDSP radioligand binding panel; conditions: < 50% inhibition at 10 μM or pKi ≤ 6
P-glycoprotein (MDR1) = assay: Bidirectional MDCK-MDR1 permeability; type: in vitro ADME; conditions: dog, MDCK-MDR1, pH 7.4
In short: (§1)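 MDCK-mdr1 cells (passage 5) were grown on polycarbonate Transwell supports for 3 days and rinsed with warm HBSS. They were pre-incubated 30 min at 37 °C in HBSS with 10 mM HEPES and 0.25% BSA, pH 7.4, then TEER was measured. Test compound at 10 μM went to the apical donor (A-to-B) or basolateral donor (B-to-A) side, at 37 °C with light agitation. Receiver was sampled at 30, 60 and 90 min and analysed by LC-MS/MS. Papp came from dQ/dt, area 1.12 cm2 and initial donor concentration. Atenolol and propranolol were references.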

[9] = Bidirectional MDCK-MDR1 permeability; type: in vitro ADME; conditions: dog, MDCK-MDR1, pH 7.4, Papp (B-to-A), MDCK-MDR1 Transwell, 10 μM
In short: as §1

MDCK-mdr1 cells = assay: Bidirectional MDCK-MDR1 permeability; type: in vitro ADME; conditions: MDCK-MDR1 Transwell, 10 μM
In short: as §1

LPA1–LPA4 receptors = assay: LPA1–LPA3 calcium mobilization; type: cell-based; conditions: 10 μM in Ca2+ for LPA1–LPA3 and cAMP for LPA4
In short: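 Selectivity was tested with test compound at 10 μM. LPA1–LPA3 calcium mobilization was run externally in CHO cells over-expressing each receptor, under the provider's protocols. LPA4 was a TR-FRET cAMP assay in LPA4-overexpressing CHO cells, following the LPA5 cAMP method but against 250 nM hexadecyl LPA 16:0 (EC80).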

LPA5 [10] = conditions: read-out: IC50, binding to [^3H]LPA; literature value ref 8; cited from earlier work

T1 sequence (Q9H1C0 whole entry): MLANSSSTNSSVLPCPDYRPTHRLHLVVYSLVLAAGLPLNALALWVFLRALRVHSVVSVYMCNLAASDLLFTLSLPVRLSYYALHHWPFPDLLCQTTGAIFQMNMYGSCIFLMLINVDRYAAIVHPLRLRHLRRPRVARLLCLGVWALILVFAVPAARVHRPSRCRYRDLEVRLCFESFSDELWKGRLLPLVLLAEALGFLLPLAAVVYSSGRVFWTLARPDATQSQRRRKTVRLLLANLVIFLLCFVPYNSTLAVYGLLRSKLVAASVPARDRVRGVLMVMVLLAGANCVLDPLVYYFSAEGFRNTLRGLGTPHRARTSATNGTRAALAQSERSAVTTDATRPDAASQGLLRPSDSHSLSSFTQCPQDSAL

Structure (SMILES): COc1cc2c(C(=O)N3CCCCC3)cn(-c3noc4ccc(C)cc34)c(=O)c2cc1OC [Compound 2, 6,7-Dimethoxy-2-(5-methylbenzo[d]isoxazol-3-yl)-4-(piperidine-1-carbonyl)isoquinolin-1(2H)-o-ne, reference compound]
- effect on CFA-induced nociceptive hypersensitivity ([1]; 32 mg/kg): did not fully reverse the nociceptive hypersensitivity
- duration of effect in CFA model [1]: ~ 2 h
- antinociceptive effect in CCI model [2]: full antinociceptive effects
- IC50 (LPA5 [3]): 38 nM

Structure (SMILES): CCN1CCc2ccc(-n3cc(C(=O)N4CCC(F)CC4)c4cc(OC)c(OC)cc4c3=O)cc21 [Compound 3, 2-(1-Ethylindolin-6-yl)-4-(4-fluoropiperidine-1-carbonyl)-6,7-dimethoxyisoquinolin-1(2H)-one, reference compound]
- IC50 (LPA5 [4]): 120 nM
- fold less potent than 2 (hLPA5 [5]): 2–3 fold

Structure (SMILES): COc1cc2c(C(=O)N(C)C)cn(-c3cccc(N(C)C)c3)c(=O)c2cc1OC [Compound 10, 2-(3-(Dimethylamino)phenyl)-6,7-dimethoxy-N,N-dimethyl-1-oxo-1,2-dihydroisoquinoline-4-car-boxamide]
- IC50, nM (hLPA5 [5]): inactive

Structure (SMILES): COc1cc2c(C(=O)N(C)Cc3ccncc3)cn(-c3cccc(N(C)C)c3)c(=O)c2cc1OC [Compound 11, 2-(3-(Dimethylamino)phenyl)-6,7-dimethoxy-N-methyl-1-oxo-N-(pyridin-4-ylmethyl)-1,2-dihydr-oisoquinoline-4-carboxamide]
- IC50, nM (hLPA5 [5]): inactive

Structure (SMILES): COc1cc2c(C(=O)N3CCC3)cn(-c3cccc(N(C)C)c3)c(=O)c2cc1OC [Compound 13, 4-(Azetidine-1-carbonyl)-2-(3-(dimethylamino)phenyl)-6,7-dimethoxyisoquinolin-1(2H)-one]
- IC50, nM (hLPA5 [5]): inactive

Structure (SMILES): COc1cc2c(C(=O)N3CCCC3)cn(-c3cccc(N(C)C)c3)c(=O)c2cc1OC [Compound 14, 2-(3-(Dimethylamino)phenyl)-6,7-dimethoxy-4-(pyrrolidine-1-carbonyl)isoquinolin-1(2H)-one]
- IC50, nM (hLPA5 [5]): inactive

Structure (SMILES): COc1cc2c(C(=O)N3CCC(F)CC3)cn(-c3cccc(N(C)C)c3)c(=O)c2cc1OC [Compound 23, 2-(3-(Dimethylamino)phenyl)-4-(4-fluoropiperidine-1-carbonyl)-6,7-dimethoxyisoquinolin-1(2H-)-one]
- fold less potent than 2 (hLPA5 [6]): 4 – 10 fold

Structure (SMILES): COc1cc2c(C(=O)N3CCC(C#N)CC3)cn(-c3cccc(N(C)C)c3)c(=O)c2cc1OC [Compound 24, 1-(2-(3-(Dimethylamino)phenyl)-6,7-dimethoxy-1-oxo-1,2-dihydroisoquinoline-4-carbonyl)piper-idine-4-carbonitrile]
- IC50 (hLPA5 [6]): 2100 ± 300 nM
- fold less potent than 2 (hLPA5 [6]): 4 – 10 fold

Structure (SMILES): C#CC1CCN(C(=O)c2cn(-c3cccc(N(C)C)c3)c(=O)c3cc(OC)c(OC)cc23)CC1 [Compound 26, 2-(3-(Dimethylamino)phenyl)-4-(4-ethynylpiperidine-1-carbonyl)-6,7-dimethoxyisoquinolin-1(2-H)-one]
- IC50 (hLPA5 [6]): 890 ± 100 nM
- fold less potent than 2 (hLPA5 [6]): 4 – 10 fold
- fold more potent than the unsubstituted piperidine 15 (hLPA5 [5]; calcium assay): ~ 2 fold

Structure (SMILES): CN(C)c1cccc(-n2cc(C(=O)N3CCC(F)CC3)c3ccccc3c2=O)c1 [Compound 34, 2-(3-(Dimethylamino)phenyl)-4-(4-fluoropiperidine-1-carbonyl)isoquinolin-1(2H)-one]
- IC50, nM (hLPA5 [5]): total loss of potency

Structure (SMILES): COc1cc2c(=O)n(-c3cccc(N(C)C)c3)cc(C(=O)N3CCC(F)CC3)c2cc1OCc1cccc2ccccc12 [Compound 44, 2-(3-(Dimethylamino)phenyl)-4-(4-fluoropiperidine-1-carbonyl)-7-methoxy-6-(naphthalen-1-ylm-ethoxy)isoquinolin-1(2H)-one]
- IC50, nM (hLPA5 [5]): total loss of activity

Structure (SMILES): COc1cc2c(=O)n(-c3cccc(N(C)C)c3)cc(C(=O)N3CCC(F)CC3)c2cc1OCc1ccccn1 [Compound 45, 2-(3-(Dimethylamino)phenyl)-4-(4-fluoropiperidine-1-carbonyl)-7-methoxy-6-(pyridin-2-ylmeth-oxy)isoquinolin-1(2H)-one]
- IC50, nM (hLPA5 [5]): total loss of activity

Structure (SMILES): COc1cc2c(C(=O)N3CCCCC3)cn(-c3cccc(C(N)=O)c3)c(=O)c2cc1OC [Compound 50, 3-(6,7-Dimethoxy-1-oxo-4-(piperidine-1-carbonyl)isoquinolin-2(1H)-yl)benzamide]
- IC50, nM (hLPA5 [5]): completely inactive

Structure (SMILES): COc1cc2c(C(=O)N3CCCCC3)cn(-c3cccc(C(=O)N(C)C)c3)c(=O)c2cc1OC [Compound 51, 3-(6,7-Dimethoxy-1-oxo-4-(piperidine-1-carbonyl)isoquinolin-2(1H)-yl)-N,N-dimethylbenzamide]
- IC50, nM (hLPA5 [5]): completely inactive

Structure (SMILES): COc1cc2c(C(=O)N3CCCCC3)cn(-c3ccc4occ(C)c4c3)c(=O)c2cc1OC [Compound 56, 6,7-Dimethoxy-2-(3-methylbenzofuran-5-yl)-4-(piperidine-1-carbonyl)isoquinolin-1(2H)-one]
- potency difference between cAMP and calcium mobilization assays (hLPA5 [6]): 3.9 fold

Structure (SMILES): COc1cc2c(C(=O)N3CCCCC3)cn(-c3ccc4ccn(C)c4c3)c(=O)c2cc1OC [Compound 58, 6,7-Dimethoxy-2-(1-methyl-1H-indol-6-yl)-4-(piperidine-1-carbonyl)isoquinolin-1(2H)-one]
- potency difference between cAMP and calcium mobilization assays (hLPA5 [6]): 7.2 fold

Structure (SMILES): COc1cc2c(C(=O)N3CCC(F)CC3)cn(-c3ccc4occ(C)c4c3)c(=O)c2cc1OC [Compound 64, 4-(4-Fluoropiperidine-1-carbonyl)-6,7-dimethoxy-2-(3-methylbenzofuran-5-yl)isoquinolin-1(2H)-one]
- fold less potent than 3 and 66 (hLPA5 [5]; calcium assay): ~ 4 fold

Structure (SMILES): COc1cc2c(C(=O)N3CCC(F)CC3)cn(-c3ccc4scc(C)c4c3)c(=O)c2cc1OC [Compound 65, 4-(4-Fluoropiperidine-1-carbonyl)-6,7-dimethoxy-2-(3-methylbenzo[b]thiophen-5-yl)isoquinolin-1(2H)-one]
- CLint scaled at 0.75 h [7]: 48.4 mL/min/kg
- affinity for panel receptors [8]: no significant affinity for most of the receptors
- potency difference between cAMP and calcium mobilization assays (hLPA5 [6]): 4.9 fold
- efflux ratio at 90 min, 10 μM (P-glycoprotein (MDR1)): < 2.5
- Papp B→A at 90 min, 10 μM [9]: 31.1 ×10⁻⁶ cm/s
- Papp (B-to-A) (MDCK-mdr1 cells): 30.4 10^−6 cm/s
- effect on CFA-induced nociceptive hypersensitivity ([1]; 17.8 mg/kg): markedly alleviated nociceptive hypersensitivity
- duration of effect in CFA model [1]: ~ 5 h
- LPA1–LPA4 inhibition (LPA1–LPA4 receptors): <50%
- fold less potent than 2 (hLPA5 [5]): 1.5–2 fold

Structure (SMILES): CCCCCCCCCCCCCCCCOC[C@@H](O)COP(=O)(O)O [hexadecyl LPA 16:0, reference compound]
- IC50 (LPA5 [10]): 7.5 nM
- potency difference between cAMP and calcium mobilization assays (hLPA5 [6]): about 6 fold
